Results taken from ChEMBL document CHEMBL1165943, “Design and synthesis of new anticancer pyrimidines with multiple-kinase inhibitory effect” (Bioorg Med Chem, 2010).
pIC50: −log10 of the molar value.

Key:
SK-MEL-28 = experiment: Cytotoxicity against human SK-MEL-28 cells assessed as cell growth at 10 uM; type: functional; conditions: Homo sapiens, SK-MEL-28; read-out: Activity
Summary of the method: (§1)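 Single-dose screen at 10 μM across the 60-cell-line panel. Cells grown in RPMI 1640 with 5% FBS and 2 mM L-glutamine, seeded at 5,000–40,000 cells/well according to doubling time, and treated 24 h later. Exposure lasted 48 h at 37 °C, 5% CO₂. Adherent cells were fixed with cold TCA, suspension cells were fixed settled, and both were stained with SRB and read at 515 nm. Growth % was recorded, with inhibition % = 100 − growth %.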

[1] = Cytotoxicity against human Hs 578T cells assessed as cell growth at 10 uM; type: functional; conditions: read-out: Activity
Summary of the method: (§2)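 Single-concentration screen at 10 μM across the 60-cell-line panel (nine tissue types); growth percentage recorded per cell line, with inhibition taken as 100 minus growth percentage.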

NCI-H460 = experiment: Cytotoxicity against human NCI-H460 cells assessed as cell growth at 10 uM; type: functional; conditions: Homo sapiens, NCI-H460; read-out: Activity; summary of the method: as §1
OVCAR-3 = experiment: Growth inhibition of human OVCAR-3 cells after 48 hrs by sulforhodamine B assay; type: functional, cell-based; conditions: OVCAR-3, 48 h; for CC50: read-out: LC50 (the source's name)
Summary of the method: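 Cells grown in RPMI 1640 with 5% FBS and 2 mM L-glutamine, seeded at 5,000–40,000 cells/well according to doubling time. After 24 h, time-zero plates are TCA-fixed. Five concentrations (10-fold or ½log dilutions, DMSO stocks) are applied for 48 h at 37 °C, 5% CO₂. Cells are TCA-fixed, SRB-stained and read at 515 nm. IC₅₀ is taken from [(Ti−Tz)/(C−Tz)]×100 = 50.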

M14 [2] = experiment: Cytotoxicity against human M14 cells assessed as cell growth at 10 uM; type: functional; conditions: Homo sapiens, M14; read-out: Activity; summary of the method: as §1
U-251 = experiment: Cytotoxicity against human U251 cells assessed as cell growth at 1 uM after 48 hrs by sulforhodamine B assay; type: functional; conditions: U-251, 48 h, read-out: Activity
SW-620 = experiment: Cytotoxicity against human SW620 cells assessed as cell growth at 10 uM; type: functional; conditions: Homo sapiens, SW-620; read-out: Activity; summary of the method: as §1
EKVX = experiment: Cytotoxicity against human EKVX cells assessed as cell growth at 10 uM; type: functional; conditions: Homo sapiens, EKVX; read-out: Activity; summary of the method: as §2
SN12C = experiment: Cytotoxicity against human SN12C cells assessed as cell growth at 10 uM; type: functional; conditions: Homo sapiens, SN12C; read-out: Activity; summary of the method: as §1
NCI-H23 = experiment: Cytotoxicity against human NCI-H23 cells assessed as cell growth at 1 uM after 48 hrs by sulforhodamine B assay; type: functional; conditions: NCI-H23, 48 h, read-out: Activity
MDA-MB-435 [3] = experiment: Cytotoxicity against human MDA-MB-435 cells assessed as cell growth at 10 uM; type: functional; conditions: read-out: Activity; summary of the method: as §1
ACHN = experiment: Cytotoxicity against human ACHN cells assessed as cell growth at 1 uM after 48 hrs by sulforhodamine B assay; type: functional; conditions: read-out: Activity
Summary of the method: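 Cells grown in RPMI 1640 with 5% FBS and 2 mM L-glutamine, seeded at 5,000–40,000 cells/well by doubling time. Time-zero plates TCA-fixed after 24 h. Five concentrations (10-fold or half-log dilutions from DMSO stock) added; 48 h at 37 °C, 5% CO2. Cold TCA fixation (final 10%, 60 min, 4 °C), 0.4% SRB stain, dye solubilized in 10 mM trizma base, A515.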

T47D = experiment: Cytotoxicity against human T47D cells assessed as cell growth at 1 uM after 48 hrs by sulforhodamine B assay; type: functional; conditions: read-out: Activity
PC-3 = experiment: Cytotoxicity against human PC3 cells assessed as cell growth at 10 uM; type: functional; conditions: Homo sapiens, PC-3; read-out: Activity; summary of the method: as §1
NCI-H322M [4] = experiment: Cytotoxicity against human NCI-H322M cells assessed as cell growth at 1 uM after 48 hrs by sulforhodamine B assay; type: functional; conditions: read-out: Activity
COLO 205 = experiment: Cytotoxicity against human COLO205 cells assessed as cell growth at 10 uM; type: functional; conditions: Homo sapiens, COLO 205; read-out: Activity; summary of the method: as §2
SK-OV-3 = experiment: Cytotoxicity against human SKOV3 cells assessed as cell growth at 10 uM; type: functional; conditions: Homo sapiens, SK-OV-3; read-out: Activity; summary of the method: as §1
SK-MEL-5 = experiment: Cytotoxicity against human SK-MEL-5 cells assessed as cell growth at 10 uM; type: functional; conditions: Homo sapiens, SK-MEL-5; read-out: Activity; summary of the method: as §1
UACC-257 = experiment: Cytotoxicity against human UACC257 cells assessed as cell growth at 10 uM; type: functional; conditions: Homo sapiens, UACC-257; read-out: Activity; summary of the method: as §1
A549 = experiment: Cytotoxicity against human A549 cells assessed as cell growth at 10 uM; type: functional; conditions: Homo sapiens, A549; read-out: Activity; summary of the method: as §2
MDA-MB-435 [5] = experiment: Cytotoxicity against human MDA-MB-435 cells assessed as cell growth at 1 uM after 48 hrs by sulforhodamine B assay; type: functional; conditions: MDA-MB-435, 48 h, read-out: Activity
RXF 393 = experiment: Cytotoxicity against human RXF393 cells assessed as cell growth at 10 uM; type: functional; conditions: Homo sapiens, RXF 393; read-out: Activity; summary of the method: as §1
SF-295 = experiment: Cytotoxicity against human SF295 cells assessed as cell growth at 10 uM; type: functional; conditions: Homo sapiens, SF-295; read-out: Activity; summary of the method: as §1
CCRF-CEM = experiment: Cytotoxicity against human CCRF-CEM cells assessed as cell growth at 10 uM; type: functional; conditions: Homo sapiens, CCRF-CEM; read-out: Activity; summary of the method: as §2
OVCAR-5 [6] = experiment: Cytotoxicity against human OVCAR5 cells assessed as cell growth at 0.01 uM after 48 hrs by sulforhodamine B assay; type: functional; conditions: OVCAR-5, 48 h, read-out: Activity
NCI-H322M [7] = experiment: Cytotoxicity against human NCI-H322M cells assessed as cell growth at 10 uM; type: functional; conditions: Homo sapiens, NCI-H322M; read-out: Activity; summary of the method: as §1
NCI-H522 = experiment: Cytotoxicity against human NCI-H522 cells assessed as cell growth at 0.01 uM after 48 hrs by sulforhodamine B assay; type: functional; conditions: NCI-H522, 48 h, read-out: Activity
Malme-3M = experiment: Cytotoxicity against human MALME-3M cells assessed as cell growth at 10 uM; type: functional; conditions: Homo sapiens, Malme-3M; read-out: Activity; summary of the method: as §1
M14 [8] = experiment: Cytotoxicity against human M14 cells assessed as cell growth at 100 nM after 48 hrs by sulforhodamine B assay; type: functional; conditions: M14, 48 h, read-out: Activity
OVCAR-5 [9] = experiment: Cytotoxicity against human OVCAR5 cells assessed as cell growth at 10 uM; type: functional; conditions: Homo sapiens, OVCAR-5; read-out: Activity; summary of the method: as §1
[10] = Cytotoxicity against human […] cells assessed as cell growth at 10 uM; type: functional; conditions: Homo sapiens, RPMI8266; read-out: Activity; summary of the method: as §1
SNB-19 = experiment: Cytotoxicity against human SNB19 cells assessed as cell growth at 10 uM; type: functional; conditions: read-out: Activity; summary of the method: as §1
TK-10 = experiment: Cytotoxicity against human TK10 cells assessed as cell growth at 10 uM; type: functional; conditions: Homo sapiens, TK-10; read-out: Activity; summary of the method: as §1
HOP-92 = experiment: Cytotoxicity against human HOP92 cells assessed as cell growth at 10 uM; type: functional; conditions: Homo sapiens, HOP-92; read-out: Activity; summary of the method: as §2

Compound | growth at 10 µM (SK-MEL-28) [%] | growth at 10 µM [1] [%] | growth at 10 µM (NCI-H460) [%] | GI50 (OVCAR-3) [µM] | pIC50 (OVCAR-3) | TGI (OVCAR-3) [µM] | CC50 (OVCAR-3) [µM] | growth at 10 µM (M14 [2]) [%] | growth at 1 µM (U-251) [%] | growth at 10 µM (SW-620) [%] | growth at 10 µM (EKVX) [%] | growth at 10 µM (SN12C) [%] | growth at 1 µM (NCI-H23) [%] | growth at 10 µM (MDA-MB-435 [3]) [%] | growth at 1 µM (ACHN) [%] | growth at 1 µM (T47D) [%] | growth at 10 µM (PC-3) [%] | growth at 1 µM (NCI-H322M [4]) [%] | growth at 10 µM (COLO 205) [%] | growth at 10 µM (SK-OV-3) [%] | also measured
CC(=O)c1ccccc1-c1ccc(-c2ccnc(NC(=O)Nc3cc(N4CCOCC4)cc(C(F)(F)F)c3)n2)cn1 | -74.8 | 60.8 | 87.4 | 6.18 | < 4.00 | > 100 | > 100 | 8.07 | 63 | 90.5 | 88.2 | 52.3 | 52 | 82.8 | 42 | 60 | 71.3 | 88 | 85.7 | 71.5 | growth at 10 µM (SK-MEL-5): 43.2%; growth at 10 µM (UACC-257): 65.1%; growth at 10 µM (A549): 68%; growth at 1 µM (MDA-MB-435 [5]): 71%; growth at 10 µM (RXF 393): -19.6%; growth at 10 µM (SF-295): 74.8%; growth at 10 µM (CCRF-CEM): 80.7%; growth at 0.01 µM (OVCAR-5 [6]): 100%; growth at 10 µM (NCI-H322M [7]): 90.1%; growth at 0.01 µM (NCI-H522): 103%; growth at 10 µM (Malme-3M): 24.8%; growth at 0.1 µM (M14 [8]): 77%; growth at 10 µM (OVCAR-5 [9]): 102%; growth at 10 µM [10]: 79.7%; growth at 10 µM (SNB-19): 71.7%; growth at 10 µM (TK-10): 47.8%
CC(=O)Nc1cccc(-c2ccc(-c3ccnc(NC(=O)Nc4cc(C(F)(F)F)cc(C(F)(F)F)c4)n3)cn2)c1.Cl | -37.6 | 120 | 34.5 | 1.85 | 5.73 | 4.23 | 9.69 | 46.5 | -32 | 85.2 | 69.2 | 68 | -16 | 73.9 | 20 | -3 | 56.2 | 12 | 53.5 | 83.1 | growth at 10 µM (HOP-92): 72.4%; growth at 10 µM (SK-MEL-5): -25.5%; growth at 10 µM (UACC-257): 50.5%; growth at 1 µM (MDA-MB-435 [5]): -18%; growth at 10 µM (RXF 393): 121%; growth at 10 µM (SF-295): 49%; growth at 10 µM (CCRF-CEM): 43.3%; growth at 0.01 µM (OVCAR-5 [6]): 82%; growth at 10 µM (NCI-H322M [7]): 41.8%; growth at 0.01 µM (NCI-H522): 77%; growth at 10 µM (Malme-3M): 52.3%; growth at 0.1 µM (M14 [8]): 92%; growth at 10 µM (OVCAR-5 [9]): 93.5%; growth at 10 µM [10]: 38.1%; growth at 10 µM (SNB-19): 50.5%; growth at 10 µM (TK-10): 76%
